Converted amounts (≈) assume the structure as drawn. The source made the active and inactive calls. The rule behind the calls is not given here.
Assays:
Staphylococcus aureus [1] = assay: Antibacterial activity against Staphylococcus aureus assessed as growth inhibition at 16 ug/ml after 24 hrs; assay type: functional, organism-based
Method in brief: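 S. aureus grown in Mueller Hinton Broth to early exponential phase, then exposed to compound (16 μg/mL; DMSO stocks 10 mg/mL) or DMSO in duplicate, 37 °C for 24 h. OD600 read; percent normalized OD600 = (X − media blank)/(DMSO control − media blank) × 100.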

Staphylococcus aureus [2] = assay: Bacteriostatic activity against Staphylococcus aureus ATCC 25923 after 20 hrs by broth microdilution method; assay type: functional; conditions: ATCC 25923, 20 h
Method in brief: (§1)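 Broth microdilution MIC over 128 to 1 μg/mL, run alongside methicillin, linezolid and vancomycin. MIC taken as the lowest concentration with no visible growth.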

Staphylococcus aureus [3] = assay: Bacteriostatic activity against methicillin-resistant Staphylococcus aureus ATCC 33592 after 20 hrs by broth microdilution method; assay type: functional; conditions: ATCC 33592, 20 h; method in brief: as §1
Enterococcus faecalis [4] = assay: Bacteriostatic activity against Enterococcus faecalis ATCC 29212 after 20 hrs by broth microdilution method; assay type: functional; conditions: ATCC 29212, 20 h; method in brief: as §1
Enterococcus faecalis [5] = assay: Bacteriostatic activity against vancomycin-resistant Enterococcus faecalis ATCC 51575 after 20 hrs by broth microdilution method; assay type: functional; conditions: ATCC 51575, 20 h; method in brief: as §1
Listeria monocytogenes = assay: Bacteriostatic activity against Listeria monocytogenes ATCC 19115 after 20 hrs by broth microdilution method; assay type: functional; conditions: ATCC 19115, 20 h
Method in brief: (§2)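 MIC by broth microdilution across 128 to 1 μg/mL in 96-well plates, 37 °C for at least 20 h. MIC is the lowest concentration with no visible growth.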

Escherichia coli [6] = assay: Bacteriostatic activity against Escherichia coli BW25113 after 20 hrs by broth microdilution method; assay type: functional; conditions: BW25113, 20 h; method in brief: as §2
Escherichia coli [7] = assay: Bacteriostatic activity against AcrAB-tolC deficient Escherichia coli JW5503-1 after 20 hrs by broth microdilution method; assay type: functional; conditions: JW5503-1, 20 h; method in brief: as §2
Staphylococcus aureus [8] = assay: Antibacterial activity against methicillin-resistant Staphylococcus aureus USA300 in BALB/c mouse wound infection model assessed as reduction in bacterial burden in wound at 2% administered topically bid for 5 days relative to control; assay type: functional; parameters: scale not given: the % may be the effect or the level left
Method in brief: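 Female BALB/c mice, eight weeks old, n = 5 per group, injected intradermally with 40 μL of 1.32×10^9 CFU/mL MRSA USA300. Once an abscess or open wound formed, it was treated topically twice daily for five days with 2% agent in petroleum jelly, with vehicle as control. Wound tissue excised 12 h after the last dose, homogenized in PBS, diluted and plated on mannitol salt agar for 16 h or more at 37 °C. CFU reduction calculated against vehicle.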

Staphylococcus aureus [9] = assay: Bacteriostatic activity against methicillin-resistant Staphylococcus aureus NRS119 clinical isolate after 20 hrs by broth microdilution method; assay type: functional; conditions: NRS119, 20 h; method in brief: as §1
Staphylococcus aureus [10] = assay: Bacteriostatic activity against methicillin-resistant Staphylococcus aureus USA400 NRS123 clinical isolate after 20 hrs by broth microdilution method; assay type: functional; conditions: USA400 NRS123, 20 h; method in brief: as §1
Staphylococcus aureus [11] = assay: Bacteriostatic activity against methicillin-resistant Staphylococcus aureus USA300 NRS384 clinical isolate after 20 hrs by broth microdilution method; assay type: functional; conditions: USA300 NRS384, 20 h; method in brief: as §1
Staphylococcus aureus [12] = assay: Bacteriostatic activity against methicillin-resistant Staphylococcus aureus USA500 NRS385 clinical isolate after 20 hrs by broth microdilution method; assay type: functional; conditions: USA500 NRS385, 20 h; method in brief: as §1
Staphylococcus aureus [13] = assay: Bacteriostatic activity against methicillin-resistant Staphylococcus aureus USA700 NRS386 clinical isolate after 20 hrs by broth microdilution method; assay type: functional; conditions: USA700 NRS386, 20 h; method in brief: as §1
Staphylococcus aureus [14] = assay: Bacteriostatic activity against methicillin-resistant Staphylococcus aureus USA800 NRS387 clinical isolate after 20 hrs by broth microdilution method; assay type: functional; conditions: USA800 NRS387, 20 h; method in brief: as §1
Staphylococcus aureus [15] = assay: Bacteriostatic activity against vancomycin-intermediate Staphylococcus aureus NRS1 clinical isolate after 20 hrs by broth microdilution method; assay type: functional; conditions: NRS1, 20 h; method in brief: as §1
Staphylococcus aureus [16] = assay: Bacteriostatic activity against vancomycin-resistant Staphylococcus aureus VRS12 clinical isolate after 20 hrs by broth microdilution method; assay type: functional; conditions: VRS12, 20 h; method in brief: as §1
Enterococcus faecium [17] = assay: Bacteriostatic activity against vancomycin-resistant Enterococcus faecium ATCC 700221 clinical isolate after 20 hrs by broth microdilution method; assay type: functional; conditions: ATCC 700221, 20 h
Method in brief: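 Broth microdilution MIC over 128 to 1 μg/mL in Brain Heart Infusion broth, 37 °C for at least 20 h. MIC taken as the lowest concentration with no visible growth.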

Staphylococcus aureus [18] = assay: Bactericidal activity against methicillin-resistant Staphylococcus aureus NRS119 clinical isolate preincubated for 20 hrs followed by TSA plating and measured after 18 hrs; assay type: functional
Staphylococcus aureus [19] = assay: Bactericidal activity against methicillin-resistant Staphylococcus aureus USA400 NRS123 clinical isolate preincubated for 20 hrs followed by TSA plating and measured after 18 hrs; assay type: functional
Staphylococcus aureus [20] = assay: Bactericidal activity against methicillin-resistant Staphylococcus aureus USA300 NRS384 clinical isolate preincubated for 20 hrs followed by TSA plating and measured after 18 hrs; assay type: functional
Staphylococcus aureus [21] = assay: Bactericidal activity against methicillin-resistant Staphylococcus aureus USA500 NRS385 clinical isolate preincubated for 20 hrs followed by TSA plating and measured after 18 hrs; assay type: functional
Staphylococcus aureus [22] = assay: Bactericidal activity against methicillin-resistant Staphylococcus aureus USA700 NRS386 clinical isolate preincubated for 20 hrs followed by TSA plating and measured after 18 hrs; assay type: functional
Staphylococcus aureus [23] = assay: Bactericidal activity against methicillin-resistant Staphylococcus aureus USA800 NRS387 clinical isolate preincubated for 20 hrs followed by TSA plating and measured after 18 hrs; assay type: functional
Staphylococcus aureus [24] = assay: Bactericidal activity against vancomycin-intermediate Staphylococcus aureus NRS1 clinical isolate preincubated for 20 hrs followed by TSA plating and measured after 18 hrs; assay type: functional
Staphylococcus aureus [25] = assay: Bactericidal activity against vancomycin-resistant Staphylococcus aureus VRS12 clinical isolate preincubated for 20 hrs followed by TSA plating and measured after 18 hrs; assay type: functional
Enterococcus faecium [26] = assay: Bactericidal activity against vancomycin-resistant Enterococcus faecium ATCC 700221 clinical isolate preincubated for 20 hrs followed by TSA plating and measured after 18 hrs; assay type: functional
Method in brief: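 MBC: 4 μL from wells with no growth in the MIC plate (Brain Heart Infusion broth, 37 °C, at least 20 h) spotted onto Tryptic Soy Agar. Read after at least 18 h at 37 °C.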

Acinetobacter baumannii = assay: Bacteriostatic activity against Acinetobacter baumannii ATCC 19606 after 20 hrs by broth microdilution method; assay type: functional; conditions: ATCC 19606 = CIP 70.34 = JCM 6841; method in brief: as §2
Klebsiella pneumoniae = assay: Bacteriostatic activity against Klebsiella pneumoniae BAA 1706 after 20 hrs by broth microdilution method; assay type: functional; method in brief: as §2
Pseudomonas aeruginosa = assay: Bacteriostatic activity against Pseudomonas aeruginosa ATCC 15442 after 20 hrs by broth microdilution method; assay type: functional; method in brief: as §2

## C[C@@H]1C[C@H](C)CN(S(=O)(=O)c2ccc(C(=O)Nc3nnc(C4CCCO4)o3)cc2)C1 (some centres not stated)
Staphylococcus aureus [1]
  growth inhibition (GI): inactive

## O=C(Nc1nnc(-c2ccco2)o1)c1ccc(S(=O)(=O)N2CCOCC2)cc1
Staphylococcus aureus [1]
  growth inhibition (GI): inactive

## O=C(Nc1nnc(-c2cccs2)o1)c1ccccc1
Staphylococcus aureus [1]
  growth inhibition (GI): inactive

## C[C@@H]1C[C@H](C)CN(S(=O)(=O)c2ccc(C(=O)Nc3nnc(-c4ccc(Br)cc4)o3)cc2)C1 (mixture of isomers)
Staphylococcus aureus [1]
  growth inhibition (GI): Active
Staphylococcus aureus [2]
  MIC: 2 µg/mL
Staphylococcus aureus [3]
  MIC: 4 µg/mL
Enterococcus faecalis [4]
  MIC: 4 µg/mL
Enterococcus faecalis [5]
  MIC: 4 µg/mL
Listeria monocytogenes
  MIC: 4 µg/mL

## C[C@@H]1C[C@H](C)CN(S(=O)(=O)c2ccc(C(=O)Nc3nnc(-c4ccc([N+](=O)[O-])cc4)o3)cc2)C1 (mixture of isomers)
Staphylococcus aureus [1]
  growth inhibition (GI): Active
Staphylococcus aureus [2]
  MIC: 32 µg/mL
Staphylococcus aureus [3]
  MIC: 16 µg/mL
Enterococcus faecalis [4]
  MIC: 64 µg/mL
Enterococcus faecalis [5]
  MIC: 32 µg/mL
Listeria monocytogenes
  MIC: 32 µg/mL

## C[C@@H]1C[C@H](C)CN(S(=O)(=O)c2ccc(C(=O)Nc3nnc(-c4ccc(F)cc4)o3)cc2)C1 (mixture of isomers)
Staphylococcus aureus [1]
  growth inhibition (GI): Active
Staphylococcus aureus [2]
  MIC: 4 µg/mL
Staphylococcus aureus [3]
  MIC: 4 µg/mL
Enterococcus faecalis [4]
  MIC: 4 µg/mL
Enterococcus faecalis [5]
  MIC: 4 µg/mL
Listeria monocytogenes
  MIC: 4 µg/mL

## C[C@@H]1C[C@H](C)CN(S(=O)(=O)c2ccc(C(=O)Nc3nnc(-c4cccc(C#N)c4)o3)cc2)C1 (mixture of isomers)
Staphylococcus aureus [1]
  growth inhibition (GI): Active
Staphylococcus aureus [2]
  MIC: 16 µg/mL
Staphylococcus aureus [3]
  MIC: 8 µg/mL
Enterococcus faecalis [4]
  MIC: 32 µg/mL
Enterococcus faecalis [5]
  MIC: 16 µg/mL
Listeria monocytogenes
  MIC: 8 µg/mL

## C[C@@H]1C[C@H](C)CN(S(=O)(=O)c2ccc(C(=O)Nc3nnc(-c4ccc(Cl)cc4)o3)cc2)C1 (mixture of isomers)
Staphylococcus aureus [1]
  growth inhibition (GI): Active
Staphylococcus aureus [2]
  MIC: 2 µg/mL
Staphylococcus aureus [3]
  MIC: 1 µg/mL
Enterococcus faecalis [4]
  MIC: 4 µg/mL
Enterococcus faecalis [5]
  MIC: 2 µg/mL
Listeria monocytogenes
  MIC: 2 µg/mL

## COc1ccc(-c2nnc(NC(=O)c3ccc(S(=O)(=O)N4C[C@H](C)C[C@H](C)C4)cc3)o2)cc1 (mixture of isomers)
Staphylococcus aureus [1]
  growth inhibition (GI): Active
Staphylococcus aureus [2]
  MIC: 4 µg/mL
Staphylococcus aureus [3]
  MIC: 4 µg/mL
Enterococcus faecalis [4]
  MIC: 4 µg/mL
Enterococcus faecalis [5]
  MIC: 4 µg/mL
Listeria monocytogenes
  MIC: 4 µg/mL

## CC[C@H]1OC(=O)[C@H](C)[C@@H](O[C@H]2C[C@@](C)(OC)[C@@H](O)[C@H](C)O2)[C@H](C)[C@@H](O[C@@H]2O[C@H](C)C[C@H](N(C)C)[C@H]2O)[C@](C)(O)C[C@@H](C)C(=O)[C@H](C)[C@@H](O)[C@]1(C)O [ERYTHROMYCIN]
Escherichia coli [6]
  MIC: 32 µg/mL (≈ 43.6 µM)
Escherichia coli [7]
  MIC: ≤ 1 µg/mL

## CC(=O)O[C@H]1C[C@@]2(C)[C@@H](C[C@@H](O)[C@H]3[C@@]4(C)CC[C@@H](O)[C@@H](C)[C@@H]4CC[C@@]32C)/C1=C(\CCC=C(C)C)C(=O)O [FUSIDIC ACID]
Staphylococcus aureus [8]
  Activity: 77.91%

## CC(=O)NC[C@H]1CN(c2ccc(N3CCOCC3)c(F)c2)C(=O)O1 [LINEZOLID]
Staphylococcus aureus [9]
  MIC: 32 µg/mL (≈ 94.9 µM)
Staphylococcus aureus [10]
  MIC: ≤ 1 µg/mL
Staphylococcus aureus [11]
  MIC: ≤ 1 µg/mL
Staphylococcus aureus [12]
  MIC: ≤ 1 µg/mL
Staphylococcus aureus [13]
  MIC: ≤ 1 µg/mL
Staphylococcus aureus [14]
  MIC: ≤ 1 µg/mL
Staphylococcus aureus [15]
  MIC: ≤ 1 µg/mL
Staphylococcus aureus [16]
  MIC: ≤ 1 µg/mL
Enterococcus faecium [17]
  MIC: ≤ 1 µg/mL
Staphylococcus aureus [18]
  MBC: 32 µg/mL (≈ 94.9 µM)
Staphylococcus aureus [19]
  MBC: 64 µg/mL (≈ 190 µM)
Staphylococcus aureus [20]
  MBC: 64 µg/mL (≈ 190 µM)
Staphylococcus aureus [21]
  MBC: 2 µg/mL (≈ 5.93 µM)
Staphylococcus aureus [22]
  MBC: 128 µg/mL (≈ 379 µM)
Staphylococcus aureus [23]
  MBC: 128 µg/mL (≈ 379 µM)
Staphylococcus aureus [24]
  MBC: 1 µg/mL (≈ 2.96 µM)
Staphylococcus aureus [25]
  MBC: 32 µg/mL (≈ 94.9 µM)
Enterococcus faecium [26]
  MBC: 64 µg/mL (≈ 190 µM)
Escherichia coli [6]
  MIC: > 128 µg/mL
Escherichia coli [7]
  MIC: 8 µg/mL (≈ 23.7 µM)

## COc1cccc(OC)c1C(=O)N[C@@H]1C(=O)N2[C@@H]1SC(C)(C)[C@@H]2C(=O)O [METHICILLIN]
Staphylococcus aureus [2]
  MIC: 2 µg/mL (≈ 5.26 µM)
Staphylococcus aureus [3]
  MIC: > 128 µg/mL

## COLISTIN
Acinetobacter baumannii
  MIC: < 1 µg/mL
Klebsiella pneumoniae
  MIC: < 1 µg/mL
Pseudomonas aeruginosa
  MIC: < 1 µg/mL

— ChEMBL document CHEMBL4152323, “N-(1,3,4-oxadiazol-2-yl)benzamide analogs, bacteriostatic agents against methicillin- and vancomycin-resistant bacteria” (Eur J Med Chem, 2018)
